Published values pooled from the literature.
Lines come from different studies, so protocols differ.
Target: SRSF protein kinase 1 (SRPK1, Homo sapiens, UniProt Q96SB4)

Structure (SMILES) | test | setting | remaining binding
F[C@@H]1CCN(c2nccc(-c3cnn4ncccc34)n2)C1 | binding | 1 µM | 100%
c1cncc(-c2cccc(Nc3nccc(NC4CCCCC4)n3)c2)c1 | binding, competition with immobilised ligand | 10 µM | 30%
CNC(=O)Nc1ccc2c(c1)[C@@]1(CC2)OC(=O)N(CC(=O)N(Cc2ccc(F)cc2)[C@@H](C)C(F)(F)F)C1=O | cell-free assay, competition with immobilised ligand | 1 µM | 100%
CN(CCCC(F)(F)F)c1nccc(-c2cnn3ncccc23)n1 | binding | 1 µM | 100%
O=C(c1ccc(Nc2ncc(Cl)c(-c3cc4ccccc4s3)n2)cc1)N1CCC(N2CCCC2)CC1 | binding, competition with immobilised ligand | 1 µM | 100%
Nc1cnc(N2CCc3cc(S(=O)(=O)Nc4c(F)cc(Cl)cc4F)cc(N4CCCC4=O)c32)nc1 | cell-free assay, competition with immobilised ligand | 1 µM | 81%
Nc1ncc2c(n1)-c1c([nH]c3ccc(C#CC4CC4)cc13)CCCC2 | binding, competition with immobilised ligand | 1 µM | 87%
O=C(NCC1CCOCC1)c1n[nH]cc1NC(=O)c1c(F)cccc1F | binding, competition with immobilised ligand | 1 µM | 68%
CNCc1ccccc1-c1csc([C@H](C)Nc2nc(C)nc3cc(OC)c(OC)cc23)c1 | cell-free assay, competition with immobilised ligand | 1 µM | 100%
O=C(c1ccc(Nc2nccc(-c3cc4ccccc4s3)n2)cc1)N1CCC(N2CCCC2)CC1 | binding, competition with immobilised ligand | 1 µM | 86%
C[C@@H]1CCN(c2nccc(-c3cnn4ncccc34)n2)C1 | binding | 1 µM | 98%
COc1cnc(Nc2cccc(S(N)(=O)=O)c2)nc1N1CCN(c2ccccc2)C(=O)C1 | binding, competition with immobilised ligand | 1 µM | 100%
CN(C)C(=O)Cn1cc(-c2nc(C3(c4ccc(-c5cnc(N)nc5)cc4)CC3)no2)cn1 | cell-free assay, competition with immobilised ligand | 1 µM | 93%
Cc1cnn2ncc(-c3ccnc(N(C)C)n3)c2c1 | binding | 1 µM | 100%
O=C(O)c1cc(-c2ccc(C3CCNCC3)cc2)c2ccc(-c3ccc(C(F)(F)F)cc3)cc2c1 | cell-free assay, competition with immobilised ligand | 1 µM | 86%
COc1ncc2cc3ccccc3nc2c1C#N | cell-free assay, competition with immobilised ligand | 5 µM | 96%
CC1CCCN1c1nccc(-c2cnn3ncccc23)n1 (stereo not drawn) | binding | 1 µM | 94%
CCOCCn1cc(C(=O)Nc2ccc(-n3nc(-c4cccnc4)cc3C(F)(F)F)cn2)ccc1=O | cell-free assay, competition with immobilised ligand | 1 µM | 98%
CCN1CCN(Cc2ccc(C(=O)Nc3ccc(C)c(Oc4ccc5c(c4)CC(=O)N5)c3)cc2C(F)(F)F)CC1 | binding, competition with immobilised ligand | 1 µM | 98%
N[C@@H]1CCN(c2nccc(-c3cnn4ncccc34)n2)C1 | binding | 1 µM | 92%
Cc1cnc(Nc2ccc(C(=O)N3CCC(N4CCCC4)CC3)cc2)nc1-c1cc2ccccc2s1 | binding, competition with immobilised ligand | 1 µM | 100%
